By IC50 is commonly meant the concentration at which inhibition is half-maximal.

We go through 10 compounds from ChEMBL document CHEMBL1157087, “Cytotoxic polyisoprenyl benzophenonoids from Garcinia subelliptica” (J Nat Prod, 2010).

Common to all, as to assay type: functional, cell-based
Experiment [1] concerns A549. Briefly: Cytotoxicity against human A549 cells after 3 days by SRB assay. The conditions noted are these: A549, 72 h. The gist of the method:
(§1)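 Freshly trypsinized cells seeded at 1500–7500 per well, compound added from DMSO-diluted stock. After 3 days attached cells were fixed with cold 50% TCA, stained with 0.4% SRB, bound dye solubilized and read at 562 nm.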

Experiment [2] deals with DU-145. Briefly: Cytotoxicity against human DU145 cells after 3 days by SRB assay. The conditions noted are these: DU-145, 72 h. The gist of the method:
as §1

The test system of experiment [3] is KB. Description: Cytotoxicity against human KB cells after 3 days by SRB assay. The conditions noted are these: 72 h. The gist of the method: as §1
(Sulforhodamine B stains cellular protein and so reports cell mass.)

In experiment [4] the test system is KB. Description: Cytotoxicity against human vincristine-resistant KB cells overexpressing p-glycoprotein after 3 days by SRB assay. The conditions noted are these: 72 h. The gist of the method: as §1

Values after ≈ are worked out from the molar mass of the structure shown. Where only a bound is given, the exact number is not on record here.

As to `CC(C)=CC[C@@H]1C[C@]23C[C@H](CC=C(C)C)C(C)(C)[C@](CC=C(C)C)(C(=O)C(C(=O)c4ccc(O)c(O)c4)=C2OC1(C)C)C3=O` [ISOXANTHOCHYMOL], the IC50 was 4.4 µg/mL (≈ 7.3 µM) in experiment [1], 4.2 µg/mL (≈ 6.97 µM) in experiment [2], 4.5 µg/mL (≈ 7.47 µM) in experiment [3] and 5.2 µg/mL (≈ 8.63 µM) in experiment [4].
Consider `C=C(C)CCC(C[C@@]12C[C@H]3[C@@H](C=C(C)C)[C@@](C(=O)c4ccc(O)c(O)c4)(C1=O)C(=O)[C@@](CC=C(C)C)(C2=O)C3(C)C)C(=C)C` (some centres undefined), for which the IC50 amounted to 4.2 µg/mL (≈ 6.99 µM) in experiment [1], 4.1 µg/mL (≈ 6.82 µM) in experiment [2], 5.7 µg/mL (≈ 9.49 µM) in experiment [3] and 5.6 µg/mL (≈ 9.32 µM) in experiment [4].
Regarding `C=C(C)CC[C@H](C[C@@H]1C[C@]2(CC=C(C)C)C(=O)[C@@](C(=O)c3ccc(O)c(O)c3)(C(=O)C(CC=C(C)C)=C2O)C1(C)C)C(=C)C` [GARCINIALIPTONE D], the IC50 in experiment [1] stood at 4.4 µg/mL (≈ 7.3 µM); in experiment [2], 3.3 µg/mL (≈ 5.47 µM); in experiment [3] it was 3.9 µg/mL (≈ 6.47 µM); in experiment [4], 4.6 µg/mL (≈ 7.63 µM).
On the same counts, the results for `C=C(C)CC[C@H](C[C@@H]1C[C@@]2(CC=C(C)C)C(=O)C3=C(O[C@H](C(C)(C)O)C3)[C@](C(=O)c3ccc(O)c(O)c3)(C2=O)C1(C)C)C(=C)C` [GARCINIALIPTONE C] are 4.3 µg/mL (≈ 6.95 µM), 4.3 µg/mL (≈ 6.95 µM), 3.4 µg/mL (≈ 5.49 µM) and 4.9 µg/mL (≈ 7.92 µM).
For `C=C(C)CCC(C[C@]12C[C@@H]3[C@H](C=C(C)C)[C@](C(=O)c4ccc(O)c(O)c4)(C1=O)C(=O)[C@](CC=C(C)C)(C2=O)C3(C)C)C(=C)C` (some centres undefined), the IC50 was 4.2 µg/mL (≈ 6.99 µM) in experiment [1], 4.2 µg/mL (≈ 6.99 µM) in experiment [2], 4.4 µg/mL (≈ 7.32 µM) in experiment [3] and 5.3 µg/mL (≈ 8.82 µM) in experiment [4].
For the compound `C=C(C)CC[C@@H]1C[C@]23C[C@H](CC=C(C)C)C(C)(C)[C@](CC=C(C)C)(C(=O)C(C(=O)c4ccc(O)c(O)c4)=C2OC1(C)C)C3=O` [CYCLOXANTHOCHYMOL], the IC50 in experiment [1] was found to be 4.5 µg/mL (≈ 7.47 µM); in experiment [2], 3.7 µg/mL (≈ 6.14 µM); in experiment [3], 5 µg/mL (≈ 8.29 µM); in experiment [4], 4.9 µg/mL (≈ 8.13 µM).
Consider `C=C(C)[C@@H]1C[C@]23C[C@H](CC=C(C)C)C(C)(C)[C@](CC=C(C)C)(C(=O)C(C(=O)c4ccc(O)c(O)c4)=C2O[C@H]1C=C(C)C)C3=O` [GARCINIALIPTONE B], for which the IC50 in experiment [1] was determined as 6.7 µg/mL (≈ 11.2 µM); in experiment [2], 7.3 µg/mL (≈ 12.2 µM); in experiment [3], 5.7 µg/mL (≈ 9.49 µM); in experiment [4], 6.6 µg/mL (≈ 11 µM).
On to `CC(C)=CCC1=C2O[C@H](C(C)(C)O)C[C@@]23C[C@H](CC=C(C)C)C(C)(C)[C@@](C(=O)C(C)C)(C1=O)C3=O`, for which the IC50 in experiment [1], in experiment [2], in experiment [3] and in experiment [4] was greater than 5 µg/mL in each case.
On to `C=C(C)CC[C@H]1C[C@@]23C[C@@H](CC=C(C)C)C(C)(C)[C@@](CC=C(C)C)(C(=O)C(C(=O)c4ccc(O)c(O)c4)=C2OC1(C)C)C3=O`, for which the IC50 in experiment [1] was determined as 4.5 µg/mL (≈ 7.47 µM); in experiment [2] it was 4.7 µg/mL (≈ 7.8 µM); in experiment [3], 4.9 µg/mL (≈ 8.13 µM); in experiment [4], 5.2 µg/mL (≈ 8.63 µM).
Take `CC(=O)O[C@H]1C(=O)[C@@]2(C)[C@H]([C@H](OC(=O)c3ccccc3)[C@]3(O)C[C@H](OC(=O)[C@H](O)[C@@H](NC(=O)c4ccccc4)c4ccccc4)C(C)=C1C3(C)C)[C@]1(OC(C)=O)CO[C@@H]1C[C@@H]2O` [PACLITAXEL]: the half-maximal inhibitory concentration (IC50) is 0.002 µg/mL (≈ 0.00234 µM) in experiment [2], 0.002 µg/mL (≈ 0.00234 µM) in experiment [3] and greater than 0.085 µg/mL in experiment [4].
